S100A4 inh HTS: inhibitors of S100A4-myosin IIA peptide binding, primary screen, biochemical, fluorescence polarization, TAMRA-MyoIIA peptide | 0.14% of 360,000 active | AID 652163, 2013 | inhibition, % at 10.7 µM;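 active = mean inhibition of at least 70% across replicates, with every replicate also reaching that level; inconclusive = mean inhibition reaches 70% but some replicates fall short; inactive = mean inhibition below 70%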
Target sequence (P26447 whole entry, looked up): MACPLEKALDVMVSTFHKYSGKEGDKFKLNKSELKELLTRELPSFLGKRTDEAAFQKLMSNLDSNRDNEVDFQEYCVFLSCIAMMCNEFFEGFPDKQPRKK
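Test system: S100A4 monomer protein; Medium: HEPES pH 7.2 with CaCl2, KCl, NaCl, DTT, Triton; Probe or stimulus: TAMRA-labelled myosin IIA heavy-chain peptide probe, 5 nM; Doses: one dose per compound; Times: polarization read 5 min after assay mix addition, stable 5–60 min; Benchmarks: neutral control DMSO, positive control TFP.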
FGF22 binding: binders of human FGF22 protein, primary screen, FGF22 synaptogenesis inhibitor project, biophysical, thermal shift, single point | Fibroblast growth factor 22 (Homo sapiens), Q9HCT0 | recombinant FGF22 thermal shift, SYPRO orange fluorescence; percent of sucrose octasulfate shift, DMSO zero | activity (Tm shift, normalised), % at 9.99 µM | 1.5% of 340,000 active;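 active = mean Tm shift, scaled 0 neutral to 100 positive control, at about 1.3% or above, every replicate too, limit read from the data; inconclusive = no clear call, values can overlap the other calls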
E-sel inducer: E-selectin induction in HUVECs, primary screen, imaging, HUVEC, immunofluorescence imaging, single point. P16581. normalized: neutral wells 0, TNF-alpha wells 100. activation, % at 7.58 µM. 0.37% of 260,000 active. AID 686992, 2013;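 active = mean E-selectin-positive cell signal at least 10% of the positive control, reached in at least 60% of replicates, without over 20% cell loss; inconclusive = no rule given, readout overlaps actives, possibly toxicity-flagged; inactive = the rest, including those meeting only one limit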
Target sequence (P16581 whole entry, looked up): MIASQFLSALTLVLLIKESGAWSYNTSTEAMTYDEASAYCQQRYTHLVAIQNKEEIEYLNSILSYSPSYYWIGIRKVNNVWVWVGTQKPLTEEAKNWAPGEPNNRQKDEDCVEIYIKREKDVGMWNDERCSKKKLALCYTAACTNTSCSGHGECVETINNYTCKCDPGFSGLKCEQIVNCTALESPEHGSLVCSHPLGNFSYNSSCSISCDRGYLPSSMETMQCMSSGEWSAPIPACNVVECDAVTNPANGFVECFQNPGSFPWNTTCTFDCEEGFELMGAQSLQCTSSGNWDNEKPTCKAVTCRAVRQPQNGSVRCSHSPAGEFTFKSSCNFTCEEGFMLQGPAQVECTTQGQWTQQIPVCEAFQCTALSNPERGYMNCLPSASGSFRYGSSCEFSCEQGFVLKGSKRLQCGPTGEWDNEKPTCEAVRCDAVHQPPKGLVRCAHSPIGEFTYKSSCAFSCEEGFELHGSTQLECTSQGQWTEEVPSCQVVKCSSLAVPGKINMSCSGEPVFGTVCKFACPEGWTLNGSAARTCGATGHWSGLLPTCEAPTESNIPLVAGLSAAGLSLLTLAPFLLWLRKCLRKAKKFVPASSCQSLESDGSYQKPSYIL
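assay system = HUVEC, human umbilical vein endothelial cells | input = 3,000 HUVEC seeded per well | medium = EGM-2 growth medium on 0.1% gelatin-coated wells | dosing = one compound dose added by pin transfer | signal = immunofluorescence imaging | read-out basis = % PE-positive cells | control set = TNF-alpha, DMSO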
miR122 inh: miR-122 Renilla sensor signal increase in Huh7, primary screen, miR-122 inhibitor project, cell-based, single point, plate reader | Huh7 miR-122 Renilla luciferase sensor, 48 h; neutral wells = 0, positive control = 100 | activation (reporter increase), % at 12.5 µM | 0.3% of 340,000 active;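 active = mean replicate activation score at least 90 and every replicate individually at or above 90; inconclusive = only one of the two criteria met; inactive = neither criterion met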;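 note: higher luciferase means less miR-122 activity so hits act as miR-122 inhibitors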
SIRT5 inh: SIRT5 desuccinylase inhibitors, primary screen, biochemical, fluorescence imaging, single point, set 5; NAD-dependent protein deacylase sirtuin-5, mitochondrial (Homo sapiens), Q9NXA8; Purified SirT5, succinyl-peptide AMC, trypsin-coupled fluorescence; inhibition, % at 15 µM; 1.1% of 330,000 active; in the data active = inhibition above about 15%; inconclusive = no clear call, values can overlap the other calls
Of the large screens only hits and unclear results are named; the others gave an inactive call; [ ] = dose if it differs, or a comment. Most compounds without a hit are left out; they make up all but 2.5% or so of the library.

Cc1cc(NC(=O)c2ccccc2F)n(C(C)(C)C)n1	E-sel inducer 34 (no result: SIRT5 inh)
COc1ccc(N2CC(O)=C(c3nc4ccccc4s3)C2=N)c(OC)c1	miR122 inh 102.1 (no result: S100A4 inh HTS, FGF22 binding, E-sel inducer, SIRT5 inh)
O=C(NC(=S)NCCC1=CCCCC1)c1ccco1	none (no result: E-sel inducer, miR122 inh)
O=C1COc2ccc(C(=O)COC(=O)CCSc3ccc(Cl)cc3)cc2N1	SIRT5 inh 16 (no result: FGF22 binding, E-sel inducer, miR122 inh)
CCOC(=O)c1cnc2ccccc2c1Nc1ccc(C(=O)O)cc1	FGF22 binding 43.8 (no result: E-sel inducer, miR122 inh)
Nc1ccccc1-c1ccc(Cl)cc1	none (no result: E-sel inducer)
C[C@@H]1CN([C@H](C)CO)C(=O)Cc2cc(NC(=O)CCC(F)(F)F)ccc2O[C@H]1CN(C)Cc1ccc(Cl)c(Cl)c1	none
COc1ccc2c3c([nH]c2c1)[C@@H](CO)N(C(=O)c1ccccn1)CC31CN(C(=O)C2CCCC2)C1	none (no result: miR122 inh)
COc1ccc2c3c(n(C)c2c1)[C@H](CO)N(S(C)(=O)=O)CC31CCN(Cc2nccs2)CC1	none (no result: miR122 inh)
CCCNC(=O)N1[C@H](C#N)[C@H](c2ccccc2-c2cccc(C)c2)[C@@H]1CO	none (no result: miR122 inh)
CCOc1ccc(S(=O)(=O)NCc2ccc(C)cc2)c2cccnc12	none (no result: S100A4 inh HTS, FGF22 binding, E-sel inducer, SIRT5 inh)
COc1ccc(S(=O)(=O)N(C)C[C@@H]2OCCCC[C@@H](C)Oc3ccc(NC(=O)Nc4ccc(F)cc4)cc3C(=O)N([C@@H](C)CO)C[C@@H]2C)cc1	SIRT5 inh 17
O=C(NC1CCC1)[C@H]1[C@H](CO)[C@H]2Cn3c(ccc(-c4ccccc4)c3=O)[C@@H]1N2	none (no result: FGF22 binding)
CCN(c1ccccc1)S(=O)(=O)c1cc2c(cc1C)N(C)CCO2	FGF22 binding 43
CO[C@H]1CN(C)C(=O)c2cc(NC(C)=O)ccc2OC[C@H](C)N(Cc2nccs2)C[C@H]1C	none
CCSc1ncc(Cl)c(C(=O)Nc2ccccc2C)n1	SIRT5 inh 33
Cc1ccc(OCc2nnc(N)s2)cc1	FGF22 binding 43.6
COc1ccccc1-c1ccc2c(c1)O[C@@H](CN(C)Cc1ccc3c(c1)OCO3)[C@H](C)CN([C@@H](C)CO)S2(=O)=O	SIRT5 inh 23 (no result: E-sel inducer)
Cc1ccc2c(c1)C=CC(C#N)N2C(=O)c1ccccc1 (centres undefined)	none (no result: E-sel inducer, miR122 inh)
CCOc1ccc(C(C)NC(=S)NCc2ccc(Cl)cc2)cc1 (centres undefined)	FGF22 binding 43 (no result: E-sel inducer, miR122 inh)
CC(=O)N1[C@@H]2c3ccc(C4=CCCCC4)c(=O)n3C[C@@H]2[C@@H](CO)[C@@H]1C(=O)N1CCCCC1	none
O=C(O)c1ccccc1CSc1nc2ccccc2n1Cc1ccccc1C(=O)O	FGF22 binding 43.7 (no result: E-sel inducer)
C[C@@H]1CN([C@@H](C)CO)C(=O)c2cc(NS(=O)(=O)c3ccccc3)ccc2O[C@@H]1CN(C)C(=O)NC1CCCCC1	none
CCCN(C)C[C@H]1Oc2cc(C#C[C@H](C)O)ccc2S(=O)(=O)N([C@@H](C)CO)C[C@H]1C	none
Cc1ccc(/C=N/NC(=O)c2nnn(-c3nonc3N)c2CSc2ccccc2)o1	FGF22 binding 43 (no result: E-sel inducer)
O=C(Cc1ccc(F)cc1)NC1CCSC1=O (centres undefined)	FGF22 binding 43 (no result: E-sel inducer)
COc1ccc(NC(=O)CN(C)CC(=O)Nc2ccc3c(c2)CCC3)cc1	SIRT5 inh 112 (no result: E-sel inducer)
CCCNC(=O)NC[C@@H]1[C@@H](c2ccc(C3=CCCC3)cc2)[C@@H](CO)N1C(=O)CC	miR122 inh 142.9[16.7 µM]
Cc1csc(Nc2ccccc2)[n+]1C	none (no result: E-sel inducer)
C=CCNC(=O)[C@H]1[C@@H]2C(=O)O[C@@H](c3ccccc3)[C@@H](c3ccccc3)N2[C@@H](c2ccc(O)cc2)[C@]12C(=O)N(C(=O)OCCOC)c1ccc(C#CC3(O)CCCCCC3)cc12	none (no result: E-sel inducer, miR122 inh)
COc1cc(C=C2C(=O)C=CC2=O)ccc1O	SIRT5 inh 28 (no result: miR122 inh)
COc1ccccc1N(CC(=O)Nc1cccc(C(F)(F)F)c1)S(C)(=O)=O	none (no result: E-sel inducer)
O=C(NCC[C@@H]1CC[C@H](NC(=O)C2CC2)[C@@H](CO)O1)Nc1ccc(Cl)cc1	none (no result: miR122 inh)
OCc1cn(-c2ccccc2)nc1-c1cc2ccccc2o1	none
COCCn1nnnc1C(c1ccccc1OC)N1CCN(C(=O)c2ccco2)CC1 (centres undefined)	FGF22 binding 2.1 (no result: E-sel inducer)
C[C@@H]1CCCCO[C@H](CN(C)C(=O)Nc2ccc(C(F)(F)F)cc2)[C@@H](C)CN([C@H](C)CO)C(=O)c2cc(NS(=O)(=O)c3cn(C)cn3)ccc2O1	FGF22 binding 1.5
COc1cc(NC(=S)N2CCOCC2)c(OC)cc1Cl	E-sel inducer 26 (no result: SIRT5 inh)
COc1ccc(C=C2SC(=S)N(CCCC(=O)Nc3ccc(C(=O)O)c(O)c3)C2=O)cc1OC	SIRT5 inh 53
C[C@H](NC(=O)C[C@H]1C=C[C@H](NC(=O)C2CC2)[C@@H](CO)O1)c1ccccc1	none (no result: miR122 inh)
Cc1c(NC(=O)CSc2ccc(Cl)cc2)c(=O)n(-c2ccccc2)n1C	FGF22 binding 44 (no result: E-sel inducer, miR122 inh)
COC(=O)C[C@H]1CC[C@@H]2[C@@H](COc3ccc(NC(=O)c4cccc(Cl)c4)cc3C(=O)N2C)O1	SIRT5 inh 16.3 (no result: miR122 inh)
O=C(c1ccc2nc(-c3ccco3)c(-c3ccco3)nc2c1)N1CCN(c2ccccc2)CC1	none (no result: S100A4 inh HTS, FGF22 binding, E-sel inducer, SIRT5 inh)
O=C(CNC(=O)c1ccc(Cl)cc1)OC1CCOC1=O (centres undefined)	FGF22 binding 43 (no result: E-sel inducer, miR122 inh)
Cc1noc(C)c1S(=O)(=O)N(C)C[C@@H]1Oc2ccc(NC(=O)CCCCCC(=O)Nc3ccccc3N)cc2CC(=O)N([C@H](C)CO)C[C@H]1C	none (no result: S100A4 inh HTS, miR122 inh, SIRT5 inh)
O=C(c1ccc(F)cc1)N1C[C@H]2[C@@H](c3ccccc31)[C@@H](CO)N2C(=O)c1ccc(F)cc1	miR122 inh 364[16.7 µM]
Cc1ccc(SCCC(=O)Nc2c(C)n(C)n(-c3ccccc3)c2=O)cc1	none (no result: S100A4 inh HTS, FGF22 binding, E-sel inducer, SIRT5 inh)
C[C@H](CO)N1C[C@H](C)[C@@H](CN(C)C(=O)Cc2ccncc2)Oc2cc(C#CC3CCCC3)ccc2S1(=O)=O	none
COc1ccc(NC(=O)NCc2ccco2)cc1OC	FGF22 binding 44 (no result: E-sel inducer, miR122 inh)

High-throughput results (PubChem BioAssay)
